Bioassay records (PubChem)
Mcl1-Noxa inh: Mcl-1/Noxa binding inhibitors, primary screen, biochemical, TR-FRET, 1536-well. TR-FRET Mcl-1/Noxa peptide binding, 2 h. 220,000 compounds, 1.5% hits. inhibition, % at 21.7 µM;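 active = compounds that cut the protein-peptide binding signal by more than 50% relative to plate controls in a single-dose test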;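 note: His-tagged Mcl-1 with rhodamine Noxa BH3 peptide and terbium anti-His antibody; 0% = Mcl-1 plus Noxa peptide wells and 100% = peptide-only wells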
MCL1 BIM primary: inhibitors of MCL1 binding to BIM-BH3, primary screen, biochemical, fluorescence polarization; Induced myeloid leukemia cell differentiation protein Mcl-1 (Homo sapiens), Q07820; GST-MCL1 / FITC-Bim-BH3 fluorescence polarization; inhibition, % at 10.9 µM; 320,000 compounds, 0.68% hits;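 active = inhibition above the mean inhibition of all tested compounds plus 3 SD, set per campaign, cut at about 40% in these data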;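 note: 0% = DMSO wells and 100% = unlabeled Bim-BH3 peptide control; higher means more loss of mP so more displacement of Bim peptide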
Mcl1 Bid PPI: Mcl-1/Bid binding inhibitors, primary screen, biochemical, TR-FRET, 1536-well. 220,000 compounds, 0.97% hits. Induced myeloid leukemia cell differentiation protein Mcl-1 (Homo sapiens), Q07820. AID 1021, 2008. inhibition, % at 21.7 µM. TR-FRET Mcl-1/Bid-Dy647 peptide binding;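 active = compounds that cut the binding signal by more than half at the single screening dose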;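 note: His-tagged Mcl-1 with europium anti-His antibody binding Bid BH3 peptide; 0% = Mcl-1 plus peptide wells and 100% = peptide-only wells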
Bim-Mcl-1: inhibitors of Bim peptide binding to Mcl-1, primary screen, biochemical, bead-based flow cytometry, multiplex | Induced myeloid leukemia cell differentiation protein Mcl-1 (Homo sapiens), Q07820 | Bim peptide-Mcl-1 binding | inhibition, % at 10 µM | 190,000 compounds, 0.1% hits | AID 1009, 2008; in the data active = inhibition above about 40%;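 note: 0% = no compound tracer wells and 100% = peptide blocker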
DSG3 Ab inh: inhibitors of pemphigus antibody binding to DSG3, primary screen, biochemical, bead-based, flow cytometry, scFv-GFP. Desmoglein-3 (Homo sapiens), P32926. binding (percent of control), % at 10 µM. 310,000 compounds, 0.48% hits. DSG3-coupled beads, scFv-anti-DSG3-GFP binding; stronger effect = lower value. AID 588358, 2011;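 active = binding more than 3 SD below its plate's average and above zero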
Target sequence (P32926 whole entry, looked up): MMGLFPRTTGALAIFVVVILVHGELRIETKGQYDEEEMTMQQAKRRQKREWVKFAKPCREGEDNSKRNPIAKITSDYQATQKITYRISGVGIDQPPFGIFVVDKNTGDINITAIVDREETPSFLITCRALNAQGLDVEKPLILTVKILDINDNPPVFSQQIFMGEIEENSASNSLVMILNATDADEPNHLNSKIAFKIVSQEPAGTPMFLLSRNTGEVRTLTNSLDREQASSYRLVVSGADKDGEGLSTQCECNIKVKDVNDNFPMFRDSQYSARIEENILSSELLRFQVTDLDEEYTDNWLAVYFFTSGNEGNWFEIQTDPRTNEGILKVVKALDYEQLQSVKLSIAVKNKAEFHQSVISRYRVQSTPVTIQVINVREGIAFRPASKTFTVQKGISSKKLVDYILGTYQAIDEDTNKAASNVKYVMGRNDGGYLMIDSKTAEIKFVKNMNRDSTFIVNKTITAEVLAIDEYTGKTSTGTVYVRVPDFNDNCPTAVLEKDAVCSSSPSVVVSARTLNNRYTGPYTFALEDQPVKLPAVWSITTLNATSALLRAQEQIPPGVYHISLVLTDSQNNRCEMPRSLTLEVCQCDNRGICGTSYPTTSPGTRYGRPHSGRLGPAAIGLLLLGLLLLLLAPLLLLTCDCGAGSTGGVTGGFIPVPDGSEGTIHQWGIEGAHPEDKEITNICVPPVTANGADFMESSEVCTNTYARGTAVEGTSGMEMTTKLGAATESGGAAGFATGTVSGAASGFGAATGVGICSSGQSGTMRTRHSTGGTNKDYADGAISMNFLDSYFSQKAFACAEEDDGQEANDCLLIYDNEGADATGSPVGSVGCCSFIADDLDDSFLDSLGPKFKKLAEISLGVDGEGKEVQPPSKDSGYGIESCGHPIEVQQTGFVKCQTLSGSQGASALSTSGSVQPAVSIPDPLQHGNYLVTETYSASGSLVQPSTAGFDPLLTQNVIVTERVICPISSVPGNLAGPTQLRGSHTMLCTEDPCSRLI
T cell HTS: modulators of CD8 T cell-vesicle binding, primary screen, mouse 2C CD8+ T cells, flow cytometry; 330,000 compounds, 0.068% hits; response (vesicle binding), % at 7 µM; 2C CD8+ T cell-vesicle binding; stronger effect = lower value;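 active = response, share of CD8 T cells binding vesicles, and their 90th percentile fluorescence all below set limits, cut at about 80% in these data, passing the limit was not always enough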;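 note: values below 100% mean blocked vesicle binding to the CD8+ T cells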
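Material: murine 2C transgenic CD8+ T lymphocytes / Also added: QL9-peptide-loaded Drosophila micro-vesicles bearing Ld, ICAM-1 and B7-1 / Schedule: binding step 1.5 h, 37 °C, antibody labelling 20 min, ice / Signal: flow cytometry, PE anti-B7-1 (FL2) versus Alexa647 anti-CD8 (FL8), PFA-fixed / Evaluation: percent CD8+ FL2 mean versus row control / Benchmarks: naked versus QL9-loaded vesicles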
* marks the source's active call; other numbers are inactive results; i = inactive; ? = inconclusive; / = no result given. Shown are actives, neighbours in structure and some others; about 2.3% of the full set was active somewhere.

SMILES | Mcl1-Noxa inh | MCL1 BIM primary | Mcl1 Bid PPI | Bim-Mcl-1 | DSG3 Ab inh | T cell HTS
O=C1C=CC(=O)N1c1ccc(OC(F)F)cc1 | 17 | 7 | -18 | -13 | 62* | 514
COc1ccc(Cl)cc1CC=NNC(=O)c1cccc(C)c1O | / | / | / | / | 104 | /
CCCCNS(=O)(=O)c1ccc(OCC(=O)OC)cc1 | 8 | -4 | -14 | -5 | 99 | 6.7*
O=Nc1c(-c2cccc([N+](=O)[O-])c2)nc2ncccn12 | 55* | 8 | -6 | / | / | 270
CCOc1ccc(S(=O)(=O)N2CCN(C(=O)c3oc4ccc(OC)cc4c3C)CC2)cc1 | / | / | / | / | 100 | /
CCOC(=O)[C@@H]1[C@H]2COc3cc(OC)ccc3[C@@H]2N2C(=O)N(c3cccc(C)c3)C(=O)[C@]12C | / | / | / | / | 99 | 220
Cc1cc(C)cc(OCC(=O)OCc2cc([N+](=O)[O-])cc3c2OCOC3)c1 | / | / | / | / | 136 | 258
CC(C)(C)NC(=O)NC(=O)CN1CCc2ccccc21 | 14 | 4 | -19 | 4 | 117 | 182
COc1ccccc1NC(=O)COC(=O)Cn1c(C)csc1=O | / | / | / | / | 103 | /
COc1cccc2cc(C(=O)Oc3ccc(NC(C)=O)cc3)c(=O)oc12 | -1 | 0 | 94* | 2 | 93 | 446
Cc1ccc(Cn2cc(C(=O)c3ccc(F)cc3)c(=O)c3cc4c(cc32)OCCO4)cc1 | 15 | 0 | 4 | -3 | 0.5* | 216
O=C(CSc1nnc(NC2CC2)s1)c1ccc[nH]1 | / | / | / | / | / | 336
Cc1noc(C)c1COc1ccc(C(=O)NCc2cccs2)cc1 | / | / | / | / | 92 | 184
CCC(Oc1ccccc1OC)C(=O)N1CC(=O)Nc2ccccc21 (centres undefined) | / | -3 | / | / | ? | 241
Cn1c(SCC(=O)NCC2CCCO2)nc2c(c1=O)SCC2 (centres undefined) | / | -3 | / | / | / | 325
O=C(CSc1n[nH]c(=O)[nH]c1=O)N/N=C/c1ccccc1O | -2 | 13 | -33 | -1 | 104 | 288
O=C(N=Nc1c(O)[nH]c2ccc(Br)cc12)c1cc(-c2cccs2)nc2ccccc12 | 68* | / | 75* | -2 | 93 | /
CCCCC1=CC2=CC(=O)C(C)(OC(=O)CC)C(=O)C2=CO1 (centres undefined) | / | 32 | / | / | 95 | 198
CC(=O)Nc1sc(N/N=C\c2ccccc2Cl)nc1-c1cccs1 | 61* | 9 | 7 | -2 | 100 | 170
Clc1ccc(C2=NNC(=NCc3ccc4c(c3)OCO4)SC2)cc1 | 62* | 0 | 10 | -4 | 108 | 292
CNC(=O)C1CN(C(=O)c2nn(Cc3ccccc3)c(=O)c3ccccc23)c2ccccc2O1 (centres undefined) | / | / | / | / | 94 | /
Cc1csc(NC(=O)CSc2nc3sc(C)c(C)c3c(=O)[nH]2)n1 | -118 | -10 | 63* | -4 | 91 | 110
O=[N+]([O-])c1ccc(CSc2nc3ccccc3o2)cc1 | 10 | 3 | -1 | -3 | / | 389
CCCCN(C(=O)CSc1nnc(-c2ccc(OC)cc2)n1C(C)C)c1c(N)n(Cc2ccccc2)c(=O)[nH]c1=O | 62* | -11 | 4 | -5 | 90 | 414
Cc1cccc(NC(=O)COC(=O)C2COc3ccccc3O2)c1C (centres undefined) | / | / | / | / | 124 | 321
CCN(CC(=O)NCc1ccc(F)cc1)C(=O)C(C)Oc1cccc(Cl)c1 (centres undefined) | / | -18 | / | / | 86 | 416
CCCCCCCCCCCCCCCC[n+]1cccc2ccccc21 | 89* | 8 | 91* | 0 | / | 460
CN(C)c1ccc(NC(=O)c2cccc(N3C(=O)C4C5C=CC(C5)C4C3=O)c2)cc1 (centres undefined) | 80* | 0 | -74 | -2 | 100 | 315
CCCCC/C(=N\NC(=O)Nc1ccccc1)c1ccccc1 | 12 | -1 | -1 | -1 | -12* | 519
CC(=O)OCC1OC(n2c(S)c(C#N)c(-c3ccccc3)c(C#N)c2=O)C(OC(C)=O)C(OC(C)=O)C1OC(C)=O (centres undefined) | / | / | / | / | 86 | /
